Bioassay records as filed in PubChem.
This is a sample that favours compounds with a hit; in the whole collection about 2.5% have one here.
UHRF1 binding: blocks human UHRF1 binding to methylated DNA; Q96T88; UHRF1 binding to methylated oligo, TR-FRET; inhibition, % at 4.4 µM; 370,000 compounds, 0.75% hits; in the data active = inhibition above about 21%;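 also: UHRF1 SRA domain binding a hemimethylated CpG hairpin DNA probe; 0% = median of test compound wells and 100% = reference inhibitor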
Pemphigus Ab inh: blocks pemphigus antibody binding to human desmoglein-3; binding (percent of control), % at 10 µM; P32926; 310,000 compounds, 0.48% hits; DSG3-coupled beads, scFv-anti-DSG3-GFP binding, flow cytometry; stronger effect = lower value;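 active = binding more than 3 SD below its plate's average and above zero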
HCV NS3 hel inh: HCV NS3 helicase inhibition. NS3 helicase DNA unwinding, Cy5 molecular beacon fluorescence. inhibition, % at 10.9 µM. 290,000 compounds, 0.56% hits;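 active = inhibition above the mean of all tested compounds plus 3 SD, set per campaign, cut at about 35% in these data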;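 also: 0% = DMSO wells and 100% = thioflavine S control wells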
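Measured by: Cy5 fluorescence, 0 and 60 min reads / Assay system: NS3 helicase fragment of HCV / Control set: low DMSO, high thioflavine S at 110 µM / Times: 1 h reaction at 25 °C, ATP-initiated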
DNMT1 inh: inhibitors of human DNMT1; DNMT1 molecular beacon, Hinp1I cleavage, fluorescence; P26358; 360,000 compounds, 0.83% hits; inhibition (reported as % activation of signal), % at 10 µM; in the data active = inhibition above about 50%
SUMO1-SIM PPI: alters human SUMO1 binding to SIM partners. 360,000 compounds, 0.33% hits. inhibition, % at 20 µM. AID 602429. P63165. SUMO1 binding to a labelled peptide, TR-FRET, 1 h; in the data active = inhibition above about 37%
Target sequence (P63165 whole entry, looked up): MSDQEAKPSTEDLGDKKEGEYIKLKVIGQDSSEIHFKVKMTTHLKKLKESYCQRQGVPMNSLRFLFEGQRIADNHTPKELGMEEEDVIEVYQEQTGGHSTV
MBD2 inh: blocks human MBD2 binding to methylated DNA; 370,000 compounds, 0.31% hits; AID 686964; TR-FRET, MBD2 binding to methylated oligonucleotide; inhibition, % at 4.4 µM; Q9UBB5; in the data active = inhibition above about 13%
Target sequence (Q9UBB5 whole entry, looked up): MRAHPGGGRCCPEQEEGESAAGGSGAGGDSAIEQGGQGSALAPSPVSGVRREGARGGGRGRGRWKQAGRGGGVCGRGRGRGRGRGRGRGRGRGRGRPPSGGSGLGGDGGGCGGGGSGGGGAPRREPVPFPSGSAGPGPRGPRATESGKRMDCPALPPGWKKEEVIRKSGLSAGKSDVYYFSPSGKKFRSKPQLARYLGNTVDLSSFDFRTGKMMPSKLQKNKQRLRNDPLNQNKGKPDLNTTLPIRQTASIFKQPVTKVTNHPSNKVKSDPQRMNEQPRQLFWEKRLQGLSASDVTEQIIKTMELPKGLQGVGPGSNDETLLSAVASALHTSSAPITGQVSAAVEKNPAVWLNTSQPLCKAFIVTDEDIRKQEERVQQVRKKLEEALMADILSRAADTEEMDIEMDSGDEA
* hit, by the source's call; / = no result given.

SMILES	UHRF1 binding	Pemphigus Ab inh	HCV NS3 hel inh	DNMT1 inh	SUMO1-SIM PPI	MBD2 inh
O=C(NC1CCCCC1)C(c1ccc(O)cc1)N(CC1CCCO1)C(=O)C1COc2ccccc2O1 (stereo not given)	-4	78*	-4	14	3	4
Cc1cc(C)n2nc(SCC(=O)c3cccs3)nc2n1	1	108	-2	3	-2	3
Cc1ccc(/C=C2\SC(=S)N(CC3CCCO3)C2=O)o1 (stereo not given)	0	/	23	-6	-19	-2
Cc1cc(C)nc(SCc2ccc(C(=O)N/N=C/c3ccc(C(=O)O)cc3)cc2)n1	0	27*	9	3	-4	-4
CNC(=O)CC1C(=O)N(Cc2ccccc2)C(=S)N1NC(=O)c1cccc(F)c1 (stereo not given)	-3	107	5	2	3	3
CCOc1ccc(-n2nc3ccc(NC(=O)c4ccc5c(c4)OCCO5)cc3n2)cc1	9	5.0*	6	15	12	3
COc1ccc(NC(=S)NN2CCN(C)CC2)cc1OC	22*	93	-17	-1	3	-1
C=CCOC(=O)C1=C(C)NC(C)=C(C(=O)OCC=C)C1c1ccco1	0	/	-13	3	14	-4
Cc1onc(-c2ccccc2Cl)c1C(=O)NCc1ccc(N2CCCC2=O)cc1	2	/	10	2	-1	3
Cn1cc(S(=O)(=O)Oc2ccccc2)c(=O)n(C)c1=O	28*	116	21	5	3	4
O=C(c1cccc(Br)c1)N1CCN(c2cnn(-c3ccccc3)c(=O)c2Cl)CC1	0	100	-8	1	-13	3
O=C(Cn1ncc2c(=O)oc3ccccc3c21)NC1CC1	-7	94	-5	4	-1	1
O=C(CCNC(=O)c1ccc(Br)cc1)Nc1cccc(S(=O)(=O)N2CCCC2)c1	36*	95	/	-1	3	9
O=C(Nc1cccc(OCC(=O)N2CCOCC2)c1)c1cccc([N+](=O)[O-])c1	34*	107	19	3	16	-3
O=C(COC(=O)CN1C(=O)c2ccccc2C1=O)Nc1ccccc1C(F)(F)F	7	84*	/	4	-13	5
CCCC(=O)N(c1ccc(C(=O)O)cc1)c1nc(-c2ccccc2)c(C)s1	41*	96	5	7	1	13
Cn1ccc2c(N3CCCCCC3)cc3c(c21)C1CCC3C1 (stereo not given)	-6	/	/	16	-1	-2
CCCCC(C(=O)NC(=O)NCc1ccccc1)N1C(=O)c2ccccc2C1=O (stereo not given)	23*	/	-10	1	3	12
COc1ccc(-c2cc(-c3ccccc3)c(C#N)c(S(C)=O)n2)cc1 (stereo not given)	0	99	1	5	19	4
CSCCC(NC(=O)c1ccccc1Br)C(=O)NCC1CCCCC1 (stereo not given)	0	106*	4	-4	1	5
COc1cccc(CNC(=O)CCC(=O)N2Cc3cccc(OC)c3Oc3ncccc32)c1OC	1	96	-2	-7	5	-2
CCc1ccc(S(=O)(=O)Nc2cc(SCC(=O)O)c(O)c3ccccc23)cc1	-3	84	18	16	45*	-7
Cc1c(NC(=O)C2CCCN2S(=O)(=O)c2ccc(Cl)cc2)c(=O)n(-c2ccccc2)n1C (stereo not given)	-1	106	-7	9	1	-6
CSCCC(NC(=O)COc1ccccc1)C(=O)N(C)CC(=O)Nc1ccc(Cl)cc1 (stereo not given)	0	98	/	0	-1	-2
COc1ccc(C2/C=C\CC(NC(=O)OCC3c4ccccc4-c4ccccc43)CC(=O)N2Cc2ccccc2F)cc1 (stereo not given)	/	83*	/	-6	-1	/
SMILES	UHRF1 binding	Pemphigus Ab inh	HCV NS3 hel inh	DNMT1 inh	SUMO1-SIM PPI	MBD2 inh
CCOC(=O)c1ccc(COC(=O)c2cc3ccccc3oc2=O)o1	3	101	-3	-3	-14	0
CN1CCN(CC(=O)Nc2ccc(Cl)cc2Cl)CC1	1	101	2	3	2	1
CCNc1nc2c(c(=O)[nH]c(=O)n2C)n1CC(C)C	-1	107	-3	2	43*	-3
Cc1cc(NC(=O)CSc2nc(CC(C)(C)C)nc3c2c(=O)n(C)c(=O)n3C)no1	22*	100	-5	3	1	3
CCOC(=O)N1CCN(C(=O)CN(C2CCCCC2)S(=O)(=O)c2ccc(Cl)cc2)CC1	1	100	-3	-2	4	0
CC(=O)Nc1ccc(NCN2C(=O)C3C4CCC(C4)C3C2=O)cc1 (stereo not given)	29*	99	0	1	2	7
c1ccc(CCNc2nc3ccccc3s2)cc1	21*	102	-12	-2	3	5
CC(C(=O)Nc1ccc(C#N)cc1)N(C)CC(=O)N(C)c1c(N)n(Cc2ccccc2)c(=O)[nH]c1=O (stereo not given)	0	122	/	4	46*	2
O=C(NCc1cc(C(F)(F)F)ccc1Cl)c1cccc2c1C(=O)c1ccc(N3CCC(N4CCCCC4)CC3)cc1S2(=O)=O	11	/	/	7	64*	6
COc1ccc(-c2cc(C(=O)NCCc3ccccc3)no2)cc1OC	4	75*	3	6	-6	1
COc1ccc(C(=O)Nc2nc3cc4c(cc3s2)OCO4)c(OC)c1	1	78	1	-19	60*	3
CCOc1ccc(NC(=S)NC(=O)/C=C/c2ccco2)cc1	-2	107	-7	-4	-10	0
O=C(CN1CCN(c2ccccc2)CC1)NC(=O)NCc1ccccc1	3	106	/	2	-5	0
COc1ccc(NC(=S)Nc2ncccc2C)c(OC)c1	25*	94	-12	-4	0	-4
C#CCOCCOCCOCCNc1nc(N2CCN(C(=O)Cn3cc(CCCN=C(N)N)nn3)CC2)nc(N2CCN(C(=O)[C@H]([C@@H](C)CC)n3cc(CCCCN)nn3)CC2)n1	2	108	/	-2	-25	-2
COc1cc(OC)c(NC(=O)c2csc(C)c2)cc1Cl	2	103	-1	4	3	1
CC(C)(C)c1ccc(C(CC(=O)O)NC(=O)CCCc2ccccc2)cc1 (stereo not given)	2	103	16	0	-2	2
O=C(Nc1ccc2c(c1)oc1ccccc12)c1cccnc1	-4	/	-8	-3	0	-3
COC(=O)c1cc(OC)c(OC)cc1NC(=S)N1CCCC(CO)C1 (stereo not given)	-2	103	-3	-1	-1	1
O=C(NCc1ccco1)C(c1ccncc1)N(CCC1=CCCCC1)C(=O)Cn1nnc2ccccc21 (stereo not given)	6	106	17	-4	2	-4
C[C@@H]1CN([C@@H](C)CO)C(=O)c2cc(NC(=O)c3ccccc3)ccc2O[C@@H](C)CCCCO[C@@H]1CN(C)S(=O)(=O)c1ccc(F)cc1	21*	/	/	-6	7	9
CCCCn1c(N)c(N(CC(C)C)C(=O)CSCC(=O)Nc2cccc(C)c2)c(=O)[nH]c1=O	0	92	/	-6	-4	-5
